# Experimental data: ChEMBL document CHEMBL1154841, “Cytotoxic triterpene dilactones from the stems of Kadsura ananosma” (J Nat Prod, 2010)
# Experiments:
# Format in all cases: functional, cell-based
# HL-60 = test: Cytotoxicity against human HL60 cells after 48 hrs by MTT assay; settings: HL-60, 48 h
# Procedure, shortened: (§1)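 Cells grown in RPMI-1640 or DMEM with 10% fetal bovine serum, 37 °C, 5% CO2. Seeded at 1 × 10^5 cells/mL; adherent lines attached 12 h before dosing, suspension cells (HL-60) seeded at dosing. Compound given at various concentrations in triplicate for 48 h; 10-hydroxycamptothecin positive control. MTT 4 h at 37 °C, lysis in 20% SDS-50% DMF, formazan read at 595 nm.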
# SMMC-7721 = test: Cytotoxicity against of human SMMC7721 cells after 48 hrs by MTT assay; settings: SMMC-7721, 48 h; procedure, shortened: as §1
# A549 = test: Cytotoxicity against human A549 cells after 48 hrs by MTT assay; settings: A549, 48 h; procedure, shortened: as §1
# PANC-1 = test: Cytotoxicity against human PANC1 cells after 48 hrs by MTT assay; settings: PANC-1, 48 h; procedure, shortened: as §1
# SK-BR-3 = test: Cytotoxicity against human SK-BR-3 cells after 48 hrs by MTT assay; settings: SK-BR-3, 48 h; procedure, shortened: as §1
Structure (SMILES),IC50 (HL-60) [µM],IC50 (SMMC-7721) [µM],IC50 (A549) [µM],IC50 (PANC-1) [µM],IC50 (SK-BR-3) [µM]
C=C1[C@@H]2C[C@]3(O)[C@H]4O[C@]45C=CC(=O)OC(C)(C)[C@@H]5[C@H](O)C[C@H]3[C@]2(C)CC[C@@]1(O)[C@@H](C)[C@H]1CC=C(C)C(=O)O1 [LONGIPEDLACTONE I],> 10,> 10,> 10,> 10,> 10
C=C1C([C@@H](C)[C@H]2CC=C(C)C(=O)O2)=CC[C@]2(C)[C@H]1C[C@]1(O)[C@H]3O[C@]34C=CC(=O)OC(C)(C)[C@@H]4[C@H](OC(C)=O)C[C@@H]21 [LONGIPEDLACTONE N],> 10,> 10,> 10,> 10,> 10
C=C1C([C@@H](C)[C@H]2CC=C(C)C(=O)O2)=CC[C@]2(C)[C@H]1C[C@]1(O)[C@H]3O[C@]34C=CC(=O)OC(C)(C)[C@@H]4[C@H](O)C[C@@H]21 [LONGIPEDLACTONE G],> 10,> 10,> 10,> 10,> 10
C=C1C([C@@H](C)[C@H]2CC=C(C)C(=O)O2)=CC[C@]2(C)[C@H]1C[C@]1(O)[C@H]3O[C@]34C=CC(=O)OC(C)(C)[C@@H]4CC[C@@H]21 [LONGIPEDLACTONE D],> 10,> 10,> 10,> 10,> 10
C=C1[C@@H]2C[C@]3(O)C=C4C=CC(=O)OC(C)(C)[C@@H]4[C@H](OC(C)=O)C[C@H]3[C@]2(C)CC[C@@]1(O)[C@@H](C)[C@H]1CC=C(C)C(=O)O1 [LONGIPEDLACTONE M],4.1,> 10,> 10,> 10,> 10
C=C1[C@H]([C@@H](C)[C@H]2CC=C(C)C(=O)O2)CC[C@]2(C)[C@H]1C[C@]1(O)C=C3C=CC(=O)OC(C)(C)[C@@H]3[C@H](OC(C)=O)C[C@@H]21 [LONGIPEDLACTONE L],7.3,> 10,> 10,> 10,> 10
C=C1[C@H]([C@@H](C)[C@H]2CC=C(C)C(=O)O2)CC[C@@]2(C)[C@@H]3C[C@@H](OC(C)=O)[C@H]4C(C)(C)OC(=O)C[C@H]5OO[C@]3(C[C@@H]12)C[C@]54O [LONGIPEDLACTONE K],> 10,> 10,> 10,> 10,> 10
C=C1C([C@@H](C)[C@H]2CC=C(C)C(=O)O2)=CC[C@]2(C)[C@H]1C[C@]1(O)C=C3C=CC(=O)OC(C)(C)[C@@H]3CC[C@@H]21 [LONGIPEDLACTONE A],3.5,> 10,> 10,> 10,> 10
C=C1C([C@@H](C)[C@H]2CC=C(C)C(=O)O2)=CC[C@]2(C)[C@H]1C[C@]1(O)C=C3C=CC(=O)OC(C)(C)[C@@H]3[C@H](O)C[C@@H]21 [LONGIPEDLACTONE F],2.3,> 10,> 10,8.8,7.4
C=C1C([C@@H](C)[C@H]2CC=C(C)C(=O)O2)=CC[C@]2(C)[C@H]1C[C@]1(O)C=C3C=CC(=O)OC(C)(C)[C@@H]3[C@H](OC(C)=O)C[C@@H]21 [LOGIPEDLACTONE J],2,> 10,> 10,5.3,2.8
C=C1[C@@H]2C[C@]3(O)[C@H]4O[C@]45C=CC(=O)OC(C)(C)[C@@H]5[C@H](OC(C)=O)C[C@H]3[C@]2(C)CC[C@@]1(O)[C@@H](C)[C@H]1CC=C(C)C(=O)O1 [LONGIPEDLACTONE P],> 10,> 10,> 10,> 10,> 10
